From PubChem BioAssay
Compounds with a hit are over-represented: about 1.9% of the library has one in this group of screens.
Hck Nef HTS – inhibitors of Nef-activated human Hck kinase, primary screen, biochemical, Z-Lyte FRET, 384-well, Hck-YEEI | Recombinant Hck-YEEI plus Nef, Z-Lyte FRET kinase assay | inhibition, % at 20 µM | hit rate 0.68% among 220,000 | Tyrosine-protein kinase HCK (Homo sapiens), P08631;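 active = Hck-Nef kinase inhibition above about 50%, limit read from the data; inactive = inhibition below that limit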;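 note: 0% = DMSO with Hck plus Nef and 100% = Hck alone without Nef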
Target sequence (P08631 whole entry, looked up): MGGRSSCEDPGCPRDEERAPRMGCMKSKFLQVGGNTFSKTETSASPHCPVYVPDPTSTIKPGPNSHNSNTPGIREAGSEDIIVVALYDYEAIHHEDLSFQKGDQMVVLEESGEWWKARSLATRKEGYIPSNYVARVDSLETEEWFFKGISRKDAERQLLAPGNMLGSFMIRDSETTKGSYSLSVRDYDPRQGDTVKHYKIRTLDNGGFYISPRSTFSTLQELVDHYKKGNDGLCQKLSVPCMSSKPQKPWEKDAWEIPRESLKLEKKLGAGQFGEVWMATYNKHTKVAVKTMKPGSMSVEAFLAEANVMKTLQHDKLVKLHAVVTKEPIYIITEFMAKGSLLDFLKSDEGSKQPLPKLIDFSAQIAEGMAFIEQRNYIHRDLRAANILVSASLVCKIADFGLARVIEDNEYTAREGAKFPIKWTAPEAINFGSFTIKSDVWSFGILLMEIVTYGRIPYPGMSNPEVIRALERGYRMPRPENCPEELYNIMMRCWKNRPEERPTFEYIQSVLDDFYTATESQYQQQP
RanGTP-Imp inh – inhibitors of RanGTP-importin-beta interaction, primary screen, biochemical, FRET, CFP-Ran, YFP-importin-beta, homogeneous | Ran GTPase (GTP-bound) - importin-beta complex | cell-free CFP-Ran/YFP-importin-beta FRET ratio | inhibition, % (concentration not given with the values) | hit rate 1.1% among 300,000 | AID 2216, 2009;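 active = more than half of the replicate wells show a fall in the fluorescence ratio signal beyond about 16%, limit read from the data, passing the limit was not always enough; inconclusive = exactly half of the replicate wells pass the set limit; inactive = fewer than half of replicates pass the limit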;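 note: 0% = DMSO wells and 100% = Ran loaded with GDP instead of GTP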
Runt-CBFb FRET – inhibitors of RUNX1 Runt–CBFb binding, primary screen, biochemical, FRET, Cerulean-Runt, Venus-CBFb, uHTS; Runt-related transcription factor 1 (Homo sapiens) + Core-binding factor subunit beta …; Cerulean-Runt/Venus-CBFb FRET ratio 530/480, 1 h; inhibition, % at 20 µM; hit rate 0.46% among 220,000; AID 1496, 2009;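 active = inhibition over about 50% at 20 µM in the single-dose screen, limit read from the data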;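 note: 0% = DMSO wells and 100% = excess unlabeled CBFb competitor control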
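Assay system: Cerulean-Runt domain / Medium: Tris 50 mM pH 7.5, KCl, K2SO4, 0.01% BSA / Timing: protein complex preformed 1 h, compound exposure 1 h, room temperature, dark / Measured by: FRET, excitation 422 nm, emission at 530 and 480 nm / Evaluation: loss of energy transfer signal / Control set: 5 µM unlabeled CBFb as full-inhibition high control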
TbHK1 inh – Trypanosoma brucei hexokinase 1 inhibitors, primary screen, biochemical, G6PDH-coupled NADH absorbance, MLSCN library | hit rate 0.11% among 220,000 | AID 1430, 2008 | hexokinase 1 [Trypanosoma brucei] | inhibition, % at 10 µM | recombinant TbHK1, G6PDH-coupled NADH A340;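 active = inhibition of 50% or more in the single-dose primary screen; inactive = inhibition below 50%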
Runt-SMMHC FRET – inhibitors of RUNX1 Runt–CBFb-SMMHC binding, primary screen, biochemical, FRET, Cerulean-Runt, Venus-CBFb-SMMHC, uHTS | Runt-related transcription factor 1 (Homo sapiens) + Core-binding factor subunit beta … | Cerulean-Runt/Venus-CBFb-SMMHC FRET ratio 530/480, 1 h | inhibition, % at 20 µM | hit rate 0.74% among 220,000;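 active = mean inhibition across duplicate retests at 20 µM reaching about 50%, limit read from the data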;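 note: 0% = DMSO wells and 100% = wells with excess untagged CBFb-SMMHC; inhibitors lower the FRET ratio by blocking Runt binding to CBFb-SMMHC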
Hck-Nef confirm – retest of Hck:Nef kinase inhibitor hits, confirmation, biochemical, Z-Lyte FRET, 384-well, p-Tyr peptide counterscreen | shares compounds with Hck Nef HTS | Recombinant Hck-YEEI:Nef, Z-Lyte FRET kinase assay | calls only at 10 µM | hit rate 28% among 1,300 | AID 463188, 2010;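 active = average inhibition of at least 50%, with Z-scores no higher than 3 in both the phospho-tyrosine peptide and fluorescence counterscreens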
* marks the source's active call; other numbers are inactive results.

COC(=O)[C@]1(Cc2ccccc2)N[C@H](c2ccc(-c3cc(C(C)=O)cs3)cc2)[C@@H]2C(=O)N(C)C(=O)[C@@H]21 was read as RanGTP-Imp inh 1.0.
For CCOC(=O)CSC(=S)NC(=O)c1ccc(OC)cc1 the results were Hck Nef HTS 56.9*, RanGTP-Imp inh -0.2, Runt-CBFb FRET -3.7, TbHK1 inh -6.2, Runt-SMMHC FRET 6.8 and Hck-Nef confirm inactive.
Screening CCN(CC(=O)Nc1c(F)cccc1F)C(=O)c1ccc(C)c(S(=O)(=O)N2CCCCC2)c1 returned RanGTP-Imp inh 2.6.
For Cc1cc2nc(-c3ccc(SCc4ccc(C(=O)O)cc4)nc3)[nH]c2cc1C the results were Hck Nef HTS 74.2*, RanGTP-Imp inh 2.8, Runt-CBFb FRET 2.7, TbHK1 inh -37.9, Runt-SMMHC FRET -3.0 and Hck-Nef confirm active.
`COc1ccc(-c2ccc(NC(=O)c3ccc(Br)o3)cc2)nn1` gave RanGTP-Imp inh 4.7.
For COc1ccc(CCNc2ccc(C(CC(N)=O)NC(=O)Cc3ccc(Br)cc3)cc2[N+](=O)[O-])cc1 (centres undefined) the results were Hck Nef HTS 57.2*, RanGTP-Imp inh -9.1, Runt-CBFb FRET -8.2, TbHK1 inh 27.7, Runt-SMMHC FRET -11.6 and Hck-Nef confirm inactive.
CC(=O)n1cc([C@H]2C=C(C(=O)NCc3ccccc3)O[C@@H](OCc3ccc(CO)cc3)C2)c2ccccc21 was read as Hck Nef HTS 53.4*, RanGTP-Imp inh -0.8, Runt-CBFb FRET -0.6, TbHK1 inh -12.0, Runt-SMMHC FRET -3.1 and Hck-Nef confirm active.
Screening COc1ccc(N2CCN(CCNC(=O)c3ccc4c(c3)[nH]c(=S)n3c5ccccc5nc43)CC2)cc1 returned Hck Nef HTS 51.1*, RanGTP-Imp inh 1.1, Runt-CBFb FRET 5.0, TbHK1 inh -3.4, Runt-SMMHC FRET -0.1 and Hck-Nef confirm inactive.
Screening COc1ccc(C(=O)Nc2ccc(O)c3c(=O)cc(-c4cccc(Cl)c4)oc23)cc1 returned Hck Nef HTS 82.8*, RanGTP-Imp inh 0.8, Runt-CBFb FRET 1.3, TbHK1 inh -15.4, Runt-SMMHC FRET 0.8 and Hck-Nef confirm inactive.
`COc1cc(-c2nnc(SCC(=O)NC3CCCC3)n2C)cc(OC)c1O` gave RanGTP-Imp inh 2.4.
Screening N#Cc1ccc(CN2C(=O)NC3(CCCCCC3)C2=O)cc1 returned RanGTP-Imp inh -7.2.
For Cc1onc(-c2ccccc2Cl)c1C(=O)OCn1nnc2ccccc2c1=O the results were Hck Nef HTS 0.5, RanGTP-Imp inh -3.5, Runt-CBFb FRET 0.4, TbHK1 inh 2.0 and Runt-SMMHC FRET -8.3.
Screening CCC(=O)Oc1ccc2c(C)cc(=O)oc2c1C returned Hck Nef HTS 53.6*, RanGTP-Imp inh 1.7, Runt-CBFb FRET 11.1, TbHK1 inh 3.4, Runt-SMMHC FRET 19.9 and Hck-Nef confirm inactive.
S=C(NCCCN1CCOCC1)NC1CCCC1 was read as Hck Nef HTS -52.9, Runt-CBFb FRET -2.5, TbHK1 inh 9.1 and Runt-SMMHC FRET 2.1.
`Cc1ccc(-c2cc(C(=O)Nc3sc4c(c3C(=O)NCc3ccco3)CCC4)[nH]n2)c(O)c1` gave Hck Nef HTS 3.3, RanGTP-Imp inh inconclusive, Runt-CBFb FRET -8.2, TbHK1 inh -12.3 and Runt-SMMHC FRET -19.2.
Screening O=C(CN1CCN(Cc2ccc3c(c2)OCO3)CC1)N1CCc2[nH]c3ccc(F)cc3c2C1 returned Hck Nef HTS -3.0, RanGTP-Imp inh -5.0, Runt-CBFb FRET -18.1, TbHK1 inh -8.5 and Runt-SMMHC FRET -20.6.
For O=C(NCCOc1ccc(F)cc1)C1CCC(=O)N(CCc2ccccn2)C1 (centres undefined) the results were RanGTP-Imp inh 0.7.
Screening N=C1/C(=C\c2ccc(-c3cccc(C(=O)O)c3)o2)C(=O)N=C2SC=C(c3ccccc3)N12 returned Hck Nef HTS 64.2*, RanGTP-Imp inh -16.4, Runt-CBFb FRET -13.6, TbHK1 inh 3.6, Runt-SMMHC FRET -41.5 and Hck-Nef confirm active.
Nc1nonc1-c1nc2ccccc2n1CC(=O)N/N=C/c1ccc(-c2cccc(C(=O)O)c2)o1 was read as Hck Nef HTS 91.2*, RanGTP-Imp inh 0.4, Runt-CBFb FRET 37.1, TbHK1 inh -47.7, Runt-SMMHC FRET 34.3 and Hck-Nef confirm active.
COCc1cc(C)nc(OCC(=O)N/N=C/c2ccc(-c3cc([N+](=O)[O-])ccc3Cl)o2)c1C#N was read as Hck Nef HTS 93.2*, RanGTP-Imp inh 1.5, TbHK1 inh 0.6, Runt-SMMHC FRET -8.7 and Hck-Nef confirm inactive.
Screening CCN1C(=O)/C(=C/N2CCc3ccccc32)SC1=S returned Hck Nef HTS 9.0, RanGTP-Imp inh 27.8*, Runt-CBFb FRET -72.2, TbHK1 inh 23.0 and Runt-SMMHC FRET 61.6.
Screening Cc1cccc(N(C)S(=O)(=O)c2nnc(NC(=O)c3ccco3)s2)c1 returned RanGTP-Imp inh 175.8*.
Screening CC(=O)c1cccc(NCC(=O)Nc2cc(S(=O)(=O)N3CCCCC3)ccc2C)c1 returned RanGTP-Imp inh -3.9.
Screening O=C(O)C(=O)/C(=C\c1ccc([N+](=O)[O-])cc1)c1ccc2ccccc2n1 returned Hck Nef HTS -5.1, RanGTP-Imp inh 9.2, Runt-CBFb FRET 14.7, TbHK1 inh -5.5 and Runt-SMMHC FRET 25.4.
For Cc1nc(N2CCC(C)CC2)c2c(C)c(C(=O)Nc3cccc(C(F)(F)F)c3)sc2n1 the results were Hck Nef HTS 22.3, RanGTP-Imp inh -3.6, Runt-CBFb FRET -6.3, TbHK1 inh -15.6 and Runt-SMMHC FRET -3.8.
For CC(=O)c1c(N2CCN(c3cccc(Cl)c3)CC2)nc(=S)n(-c2ccccc2)c1C the results were Hck Nef HTS 1.3, RanGTP-Imp inh 46.4*, Runt-CBFb FRET 6.4, TbHK1 inh -12.5 and Runt-SMMHC FRET 7.7.
`Cn1nc(Oc2ncc(C(F)(F)F)cc2Cl)cc1C(F)(F)F` gave Hck Nef HTS 54.3*, RanGTP-Imp inh inconclusive, Runt-CBFb FRET 0.9, TbHK1 inh -0.9, Runt-SMMHC FRET -1.9 and Hck-Nef confirm inactive.
Screening Cc1ccc(-n2nnc(-c3ccnc4ccccc34)n2)cc1 returned Hck Nef HTS 16.1, RanGTP-Imp inh 3.6, Runt-CBFb FRET 0.6, TbHK1 inh -4.5 and Runt-SMMHC FRET -0.7.
